Reference: ChEMBL document CHEMBL1144120, “In vitro evaluation of antifungal properties of phenylpropanoids and related compounds acting against dermatophytes” (1999)
≈ marks a conversion by molar mass, not a printed value. Calls of active or inactive are those of the source. The calls are words filed in the database; no cut-off is given here.

How the values were obtained:
[1] = test system: Aspergillus fumigatus; test: Antifungal activity against Aspergillus fumigatus ATCC 26934 by agar dilution method; type: functional, organism-based
Outline: (§1)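 Sabouraud chloramphenicol agar dilution in 96-well plates. Strains were grown on Sabouraud chloramphenicol agar slants for 48 h at 30 °C and suspended in sterile distilled water, adjusted to 10^6 viable cells/mL. DMSO stocks were serially two-fold diluted into the agar to give 0.10–50 µg/mL, with DMSO ≤2% final. 5 µL inoculum per well; incubated 24, 48 or 72 h at 30 °C per control growth; MIC recorded.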

[2] = test system: Trichophyton mentagrophytes; test: Antifungal activity against Trichophyton mentagrophytes ATCC by agar dilution method; type: functional
Outline: (§2)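 Dermatophytes were tested by agar dilution on Sabouraud chloramphenicol agar in 96-well plates. DMSO stock solutions were serially two-fold diluted into the medium to give final concentrations of 0.10–50 µg/mL, with DMSO not exceeding 2%. Each well received 5 µL of spore suspension.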

[3] = test system: Trichophyton rubrum; test: Antifungal activity against Trichophyton rubrum C 113 by agar dilution method; type: functional; outline: as §2
[4] = test system: Cryptococcus neoformans; test: Antifungal activity against Cryptococcus neoformans ATCC 32264 by agar dilution method; type: functional, organism-based; outline: as §1
[5] = test system: Nannizzia gypsea; test: Antifungal activity against Microsporum gypseum C 115 up to 50 ug/mL by agar dilution method; type: functional, organism-based; outline: as §2
[6] = test system: Microsporum canis; test: Antifungal activity against Microsporum canis C 112 up to 50 ug/mL by agar dilution method; type: functional, organism-based; outline: as §2
[7] = test system: Nannizzia gypsea; test: Antifungal activity against Microsporum gypseum C 115 by agar dilution method; type: functional; outline: as §2
[8] = test system: Aspergillus niger; test: Antifungal activity against Aspergillus niger ATCC 9029 by agar dilution method; type: functional, organism-based; outline: as §1
[9] = test system: Epidermophyton floccosum; test: Antifungal activity against Epidermophyton floccosum C 114 by agar dilution method; type: functional; outline: as §2
[10] = test system: Microsporum canis; test: Antifungal activity against Microsporum canis C 112 by agar dilution method; type: functional; outline: as §2
[11] = test system: Saccharomyces cerevisiae; test: Antifungal activity against Saccharomyces cerevisiae ATCC 9763 by agar dilution method; type: functional, organism-based; outline: as §1
[12] = test system: Trichophyton rubrum; test: Antifungal activity against Trichophyton rubrum C 113 up to 50 ug/mL by agar dilution method; type: functional, organism-based; outline: as §2
[13] = test system: Aspergillus flavus; test: Antifungal activity against Aspergillus flavus ATCC 9170 by agar dilution method; type: functional, organism-based; outline: as §1
[14] = test system: Epidermophyton floccosum; test: Antifungal activity against Epidermophyton floccosum C 114 up to 50 ug/mL by agar dilution method; type: functional, organism-based; outline: as §2
[15] = test system: Candida albicans; test: Antifungal activity against Candida albicans ATCC 10231 by agar dilution method; type: functional, organism-based; outline: as §1
[16] = test system: Trichophyton mentagrophytes; test: Antifungal activity against Trichophyton mentagrophytes ATCC 9972 up to 50 ug/mL by agar dilution method; type: functional, organism-based; outline: as §2

MIC [2]	MIC [3]	MIC [7]	MIC [9]	MIC [10]	Compound	Activity [1]	Activity [4]	Activity [5]	Activity [6]	Activity [8]	Activity [11]	Activity [12]	Activity [13]	Activity [14]	Activity [15]	Activity [16]
> 50 µg/mL	> 50 µg/mL	> 50 µg/mL	> 50 µg/mL	> 50 µg/mL	C=CCc1cc(OC)c(OC)c(OC)c1	inactive	inactive	inactive	inactive	inactive	inactive	inactive	inactive	inactive	inactive	inactive
> 50 µg/mL	> 50 µg/mL	> 50 µg/mL	> 50 µg/mL	> 50 µg/mL	CCC(=O)c1cc(OC)c(OC)c(OC)c1	inactive	inactive	inactive	inactive	inactive	inactive	inactive	inactive	inactive	inactive	inactive
25 µg/mL (≈ 118 µM)	10 µg/mL (≈ 47 µM)	12.5 µg/mL (≈ 58.8 µM)	6.25 µg/mL (≈ 29.4 µM)	12.5 µg/mL (≈ 58.8 µM)	CC(Cl)C(=O)c1ccc2c(c1)OCO2 (configuration not stated)	inactive	inactive	inactive	inactive	inactive	inactive	inactive	inactive	inactive	inactive	inactive
> 50 µg/mL	> 50 µg/mL	> 50 µg/mL	> 50 µg/mL	> 50 µg/mL	CCC(O)c1ccc2c(c1)OCO2 (configuration not stated)	inactive	inactive	inactive	inactive	inactive	inactive	inactive	inactive	inactive	inactive	inactive
25 µg/mL (≈ 136 µM)	40 µg/mL (≈ 217 µM)	40 µg/mL (≈ 217 µM)	40 µg/mL (≈ 217 µM)	50 µg/mL (≈ 271 µM)	CCC(=O)c1ccc2ccccc2c1	inactive	inactive	inactive	inactive	inactive	inactive	inactive	inactive	inactive	inactive	inactive
15 µg/mL (≈ 58 µM)	10 µg/mL (≈ 38.7 µM)	12.5 µg/mL (≈ 48.3 µM)	0.5 µg/mL (≈ 1.93 µM)	6.25 µg/mL (≈ 24.2 µM)	COc1cc(C(=O)C(C)Cl)cc(OC)c1OC (configuration not stated)	inactive	inactive	inactive	inactive	inactive	inactive	inactive	inactive	inactive	inactive	inactive

Compound	MIC [2]	MIC [3]	MIC [7]	MIC [9]	MIC [10]	Activity [1]	Activity [4]	Activity [5]	Activity [6]	Activity [8]	Activity [11]	Activity [12]	Activity [13]	Activity [14]	Activity [15]	Activity [16]
CCC(=O)c1ccc(OC)cc1	> 50 µg/mL	> 50 µg/mL	> 50 µg/mL	> 50 µg/mL	> 50 µg/mL	inactive	inactive	inactive	inactive	inactive	inactive	inactive	inactive	inactive	inactive	inactive
